Active and inactive are the calls of the source. The rule behind the calls is not given here.
Key:
[1] = Cytotoxicity against BALB/c mouse lymph node cells after 24 hrs by MTT assay; assay type: cell-based
Outline: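 Fresh BALB/C mouse lymph node cells, 5 × 10⁵ per well, given compounds at […] for 24 h at 37 °C, 5% CO₂; untreated cells served as control. MTT (4 mg/mL in PBS) added for the final 4 h, formazan dissolved in DMSO, absorbance read at 570 nm; CC₅₀ reported with SD.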

[2] = Immunosuppressive activity in BALB/c mouse T cells assessed as inhibition of ConA-induced T cell proliferation incubated 24 hrs post ConA-induction for 72 hrs by MTT assay; assay type: functional, cell-based
Outline: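 BALB/C lymph node cells, 5 × 10⁵ per well, stimulated with ConA at […] for 24 h, then left untreated or given compounds for 72 h. MTT (4 mg/mL in PBS) added for the last 4 h; proliferation read by MTT and IC₅₀ reported with SD.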

[3] = tested on: T-cell; experiment: Selectivity index ratio of CC50 for BALB/c mouse lymph node cells to IC50 for BALB/c mouse ConA-induced T cell proliferation; assay type: functional
Outline: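 Ratio of the lymph node cell CC₅₀ from the 24 h MTT cytotoxicity assay to the IC₅₀ against ConA-stimulated proliferation from the 72 h MTT assay.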

[4] = target: Phosphatidylinositol 4,5-bisphosphate 3-kinase catalytic subunit gamma isoform (Homo sapiens, UniProt P48736); experiment: Inhibition of PI3Kgamma after 4 hrs
Sequence of Phosphatidylinositol 4,5-bisphosphate 3-kinase catalytic subunit gamma isoform (P48736 whole entry, canonical isoform): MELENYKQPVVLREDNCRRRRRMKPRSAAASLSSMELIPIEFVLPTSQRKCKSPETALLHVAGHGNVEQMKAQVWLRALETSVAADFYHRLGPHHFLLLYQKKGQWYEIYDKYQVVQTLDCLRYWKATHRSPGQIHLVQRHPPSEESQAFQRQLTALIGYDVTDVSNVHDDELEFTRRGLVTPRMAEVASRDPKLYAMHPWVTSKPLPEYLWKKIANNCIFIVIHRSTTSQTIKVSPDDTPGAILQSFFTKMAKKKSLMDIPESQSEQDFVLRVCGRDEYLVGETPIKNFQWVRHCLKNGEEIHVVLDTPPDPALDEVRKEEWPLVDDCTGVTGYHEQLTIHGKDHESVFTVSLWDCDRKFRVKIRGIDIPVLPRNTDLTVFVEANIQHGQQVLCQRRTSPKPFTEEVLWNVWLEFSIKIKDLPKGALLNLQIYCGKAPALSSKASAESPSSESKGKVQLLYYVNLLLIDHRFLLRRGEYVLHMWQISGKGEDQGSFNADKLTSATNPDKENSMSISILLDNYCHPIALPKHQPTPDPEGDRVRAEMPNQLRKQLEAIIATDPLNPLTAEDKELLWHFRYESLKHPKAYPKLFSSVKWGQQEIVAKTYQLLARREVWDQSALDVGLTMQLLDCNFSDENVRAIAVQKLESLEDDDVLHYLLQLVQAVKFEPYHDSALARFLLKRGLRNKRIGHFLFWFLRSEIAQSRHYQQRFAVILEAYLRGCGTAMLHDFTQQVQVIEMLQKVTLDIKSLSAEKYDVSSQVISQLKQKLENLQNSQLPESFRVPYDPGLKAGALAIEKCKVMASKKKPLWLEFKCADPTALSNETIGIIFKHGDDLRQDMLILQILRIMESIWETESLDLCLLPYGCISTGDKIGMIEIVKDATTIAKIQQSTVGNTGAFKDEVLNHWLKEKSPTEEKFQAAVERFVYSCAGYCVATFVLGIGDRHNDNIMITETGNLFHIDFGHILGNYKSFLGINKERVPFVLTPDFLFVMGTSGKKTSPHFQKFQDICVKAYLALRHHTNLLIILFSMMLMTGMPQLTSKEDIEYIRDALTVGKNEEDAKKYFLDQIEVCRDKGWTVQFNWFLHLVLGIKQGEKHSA

[5] = tested on: T-cell; experiment: Induction of apoptosis in BALB/c mouse ConA-activated T cells assessed as early apoptotic cells at 0.25 uM incubated 24 hrs-post ConA-activation for 24 hrs by AnnexinV-FITC based flow cytometry relative to vehicle treated control; assay type: functional
Outline: (§1)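 Lymph node cells, 3 × 10⁶ per well, stimulated with ConA at […] for 24 h, then exposed to compound at 0.25, 2.5 or 25 µM for 24 h. Cells harvested, stained with Annexin V-FITC and propidium iodide, and apoptotic fraction measured by flow cytometry.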

[6] = tested on: T-cell; experiment: Induction of apoptosis in BALB/c mouse ConA-activated T cells assessed as early apoptotic cells at 2.5 uM incubated 24 hrs-post ConA-activation for 24 hrs by AnnexinV-FITC based flow cytometry relative to vehicle treated control; assay type: functional; outline: as §1
[7] = tested on: T-cell; experiment: Induction of apoptosis in BALB/c mouse ConA-activated T cells assessed as early apoptotic cells at 25 uM incubated 24 hrs-post ConA-activation for 24 hrs by AnnexinV-FITC based flow cytometry relative to vehicle treated control; assay type: functional; outline: as §1
[8] = tested on: T-cell; experiment: Induction of apoptosis in BALB/c mouse ConA-activated T cells incubated 24 hrs-post ConA-activation for 24 hrs by AnnexinV-FITC based flow cytometry; assay type: functional; outline: as §1
[9] = organism: Mus musculus; experiment: Inhibition of PI3K-mediated AKT inhibition in BALB/c mouse lymph node cells assessed as reduction in ConA-induced IL1 production at 5 uM incubated for 2 hrs prior to ConA-indution measured after 22 hrs by ELISA
Outline: (§2)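 Mouse lymph node cells kept in DMEM with 10% FBS, penicillin and streptomycin at 37 °C, 5% CO₂. Pre-treated with compound at […] or vehicle for 2 h, then with ConA at […] for 22 h. Media centrifuged, and IL-1, IL-6 and IL-10 quantified by mouse ELISA kits.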

[10] = organism: Mus musculus; experiment: Inhibition of PI3K-mediated AKT inhibition in BALB/c mouse lymph node cells assessed as reduction in ConA-induced IL6 production at 5 uM incubated for 2 hrs prior to ConA-indution measured after 22 hrs by ELISA; outline: as §2
[11] = organism: Mus musculus; experiment: Inhibition of PI3K-mediated AKT inhibition in BALB/c mouse lymph node cells assessed as reduction in ConA-induced IL10 production at 5 uM incubated for 2 hrs prior to ConA-indution measured after 22 hrs by ELISA; outline: as §2

| SMILES | CC50 at 24 h [1] [µM] | IC50 [2] [µM] | Ratio CC50/IC50 [3] | other results |
| --- | --- | --- | --- | --- |
| COc1cc(-c2nnc(SCc3ccc(F)cc3F)o2)ccc1O | 520 | 9.69 | 53.67 | – |
| COc1cc(-c2nnc(SCc3c(F)cccc3F)o2)ccc1OCc1c(F)cccc1F | 179 | 5.22 | 34.21 | IC50 [4]: 5.74 µM |
| COc1cc(-c2nnc(SCc3ccc(Br)cc3)o2)ccc1O | 455 | 8.83 | 51.58 | – |
| COc1cc(-c2nnc(SCc3ccc(Cl)cc3)o2)ccc1O | 480 | 11.1 | 43.35 | – |
| COc1cc(-c2nnc(SCc3ccccc3F)o2)ccc1O | 474 | 5.79 | 81.82 | – |
| COc1cc(-c2nnc(SCc3cccc(Br)c3)o2)ccc1O | 382 | 48.1 | 7.95 | – |
| COc1cc(-c2nnc(SCc3cccc([N+](=O)[O-])c3)o2)ccc1OCc1cccc([N+](=O)[O-])c1 | 168 | 12.2 | 13.75 | – |
| COc1cc(-c2nnc(SCc3ccccc3Cl)o2)ccc1OCc1ccccc1Cl | 144 | 10.6 | 8.67 | – |
| C/C=C/C[C@@H](C)[C@@H](O)[C@H]1C(=O)N[C@@H](CC)C(=O)N(C)CC(=O)N(C)[C@@H](CC(C)C)C(=O)N[C@@H](C(C)C)C(=O)N(C)[C@@H](CC(C)C)C(=O)N[C@@H](C)C(=O)N[C@H](C)C(=O)N(C)[C@@H](CC(C)C)C(=O)N(C)[C@@H](CC(C)C)C(=O)N(C)[C@@H](C(C)C)C(=O)N1C [CYCLOSPORINE] | – | – | 82.19 | – |
| COc1cc(-c2nnc(SCc3cccc([N+](=O)[O-])c3)o2)ccc1O | 392 | 16 | 24.59 | – |
| COc1cc(-c2nnc(SCc3ccc(F)cc3F)o2)ccc1OCc1ccc(F)cc1F | 182 | 12.9 | 14.1 | – |
| COc1cc(-c2nnc(SCc3ccccc3)o2)ccc1O | 211 | 1.25 | 168.83 | IC50 [4]: 1.34 µM; Activity [5]: 2.43%; Activity [6]: 4.34%; Activity [7]: 4.98%; Activity [8]: Dose-dependent effect; inhibition [9]: Active; inhibition [10]: Active; inhibition [11]: Active |
| COc1cccc(CSc2nnc(-c3ccc(O)c(OC)c3)o2)c1 | 389 | 7.41 | 52.55 | IC50 [4]: 2.87 µM |
| COc1cc(-c2nnc(SCc3ccc(Br)cc3)o2)ccc1OCc1ccc(Br)cc1 | 225 | 17.3 | 12.99 | – |
| COc1cc(-c2nnc(SCc3ccccc3Br)o2)ccc1O | 363 | 17.8 | 20.42 | – |
| COc1cc(-c2nnc(SCc3ccccc3[N+](=O)[O-])o2)ccc1O | 331 | 9.6 | 34.45 | – |
| COc1cc(-c2nnc(SCc3ccccc3Cl)o2)ccc1O | 564 | 8.43 | 66.94 | – |
| COc1cc(-c2nnc(SCc3c(F)cccc3F)o2)ccc1O | 575 | 10.1 | 57.1 | – |

| SMILES | CC50 at 24 h [1] [µM] | IC50 [2] [µM] | Ratio CC50/IC50 [3] | other results |
| --- | --- | --- | --- | --- |
| COc1cc(-c2nnc(SCc3cccc(Br)c3)o2)ccc1OCc1cccc(Br)c1 | 161 | 9.12 | 17.66 | – |
| COc1cc(-c2nnc(SCc3cccc(Cl)c3)o2)ccc1O | 470 | 8.29 | 56.74 | – |
| COc1cc(-c2nnc(SCc3ccc(F)cc3)o2)ccc1O | 685 | 8.19 | 83.62 | – |
| COc1cc(-c2nnc(SCc3ccccc3)o2)ccc1OCc1ccccc1 | 197 | 13.3 | 14.79 | – |
| COc1cc(-c2nnc(SCc3ccccc3C)o2)ccc1OCc1ccccc1C | 195 | 18.9 | 15.19 | – |
| COc1cc(-c2nnc(SCc3cc(F)cc(F)c3)o2)ccc1OCc1cc(F)cc(F)c1 | 266 | 14.4 | 18.49 | – |
| COc1cc(-c2nnc(SCc3cccc(Cl)c3)o2)ccc1OCc1cccc(Cl)c1 | 178 | 15.8 | 11.23 | – |
| COc1cccc(COc2ccc(-c3nnc(SCc4cccc(OC)c4)o3)cc2OC)c1 | 242 | 10.1 | 24.04 | – |
| COc1cc(-c2nnc(SCc3ccc(Cl)cc3)o2)ccc1OCc1ccc(Cl)cc1 | 136 | 17.2 | 5 | – |
| COc1cc(-c2nnc(SCc3ccc(F)cc3)o2)ccc1OCc1ccc(F)cc1 | 153 | 12.9 | 11.89 | – |
| COc1cc(-c2nnc(SCc3ccccc3C)o2)ccc1O | 592 | 8.42 | 70.36 | IC50 [4]: 6.48 µM |
| COc1cc(-c2nnc(SCc3ccccc3F)o2)ccc1OCc1ccccc1F | 171 | 4.76 | 35.89 | IC50 [4]: 5.12 µM; inhibition [9]: Active; inhibition [10]: Active; inhibition [11]: Active |
| COc1cc(-c2nnc(SCc3ccccc3Br)o2)ccc1OCc1ccccc1Br | 151 | 8.71 | 17.33 | – |
| COc1cc(-c2nnc(SCc3ccc(C)cc3)o2)ccc1OCc1ccc(C)cc1 | 275 | 9.06 | 30.38 | – |
| COc1cc(-c2nnc(SCc3ccc(C)cc3)o2)ccc1O | 549 | 6.21 | 88.5 | IC50 [4]: 7.41 µM |
| COc1cc(-c2nnc(SCc3ccc([N+](=O)[O-])cc3)o2)ccc1O | 688 | 14.2 | 48.6 | – |
| COc1cc(-c2nnc(SCc3ccc([N+](=O)[O-])cc3)o2)ccc1OCc1ccc([N+](=O)[O-])cc1 | 156 | 7.6 | 20.48 | – |
